Screening results (PubChem BioAssay)
Shown are actives, neighbours in structure and some others; about 2.6% of the full set was active somewhere.
Vif inh: HIV Vif inhibition; AID 602346; inhibition, % at 7.49 µM; HEK293T cells, Vif self-association by quenched fluorescence, imaging, 24 h; 340,000 compounds, 0.35% hits; in the data active means inhibition above about 50%, passing the limit was not always enough
FN deposit inh: fibronectin deposition inhibition | AH1F fibroblasts, Alexa488-fibronectin deposition fluorescence, overnight | inhibition, % at 12.6 µM | 350,000 compounds, 0.086% hits | AID 743247;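 active means mean inhibition across replicates of 30% or more, regardless of how many single replicates reach that level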
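Material: AH1F fibroblast monolayer depositing Alexa488-labelled fibronectin into matrix / Amount: 10000 AH1F cells per well / Signal: fluorescence 485/525 nm / Medium: DMEM, 2% serum / Compound: single dose, pinned / Incubation: 1 h cell adhesion before compound, then overnight fibronectin incubation / Reagent: Alexa488-FN, 24 nM final / Read-out: inhibition of fibronectin deposition signal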
S100A4 MyoIIA: blocks human S100A4 binding to myosin IIA peptide; 360,000 compounds, 0.14% hits; P26447; S100A4/TAMRA-MyoIIA peptide fluorescence polarization; inhibition, % at 10.7 µM;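 active means mean inhibition of at least 70% across replicates, with every replicate also reaching that level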
Target sequence (P26447 whole entry, looked up): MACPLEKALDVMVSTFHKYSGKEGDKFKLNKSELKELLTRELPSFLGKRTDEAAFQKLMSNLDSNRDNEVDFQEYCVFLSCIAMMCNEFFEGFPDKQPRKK
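Material: S100A4 monomer protein / Buffer or medium: 50 mM HEPES pH 7.2, 10 mM CaCl2, 100 mM KCl / Times: 5 min incubation before reading / Benchmarks: neutral control DMSO, positive control TFP / Reagent: labelled myosin peptide probe, 5 nM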
Ecoli rRNA inh: selective bacterial rRNA inhibition in E. coli | GFP signal change (wild-type ribosome), % (no concentration beside the values) | 350,000 compounds, 1.6% hits | E. coli WT GFP vs humanized-ribosome RFP mutants, fluorescence, 24 h; active compounds read low; DMSO median 0, no signal -100 | AID 720706;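 active means significant combined selectivity score with lowered wild-type GFP, culture density cut under 30%, mutant RFP and density less affected; inactive means any of these conditions unmet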
HIV Env fusion: blocks HIV Env-driven cell-cell fusion | HeLa-JRFL Env/CEM21 cell fusion, luciferase | inhibition, % at 12.3 µM | 360,000 compounds, 1.1% hits | AID 651610;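 active means mean replicate inhibition score of at least 50 and every replicate individually at or above 50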
miR122 inh: miR-122 inhibition in Huh7 cells | 340,000 compounds, 0.3% hits | Huh7 miR-122 Renilla luciferase sensor, 48 h; neutral wells = 0, positive control = 100 | activation (reporter increase), % at 12.5 µM;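 active means mean replicate activation score at least 90 and every replicate individually at or above 90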;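 further: higher luciferase means less miR-122 activity so hits act as miR-122 inhibitors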
A number is an active result; n = inactive; x = no result shown; + = active, no number; [ ] = dose if it differs, or a comment.

SMILES	Vif inh	FN deposit inh	S100A4 MyoIIA	Ecoli rRNA inh	HIV Env fusion	miR122 inh
CCN(CC)c1ccc(C=C2SC(=S)NC2=O)cc1	x	n	n	n	n	x
CCc1sc(NC(=O)c2cc3ccccc3oc2=O)nc1-c1cccs1	55.2	n	n	n	n	n
CCCc1cn([C@H]2C[C@@H]3O[C@@H](CO)CC[C@@H]3O[C@@H]2CCc2ccc(-c3ccc(OC)cc3)cc2)nn1	x	x	n	x	x	x
CC(=O)Nc1ccc(NC(=O)c2nc(S(=O)(=O)Cc3cccc(C)c3)ncc2Cl)cc1	n	n	n	n	n	x
C[C@@H]1CCCCO[C@H](CN(C)C(=O)Cc2ccccc2)[C@@H](C)CN([C@H](C)CO)C(=O)c2cc(NC(=O)c3ccccc3)ccc2O1	x	n	n	n	n	n
O=S(=O)(NCc1ccccc1)c1ccc2ccccc2c1	n	n	n	n	n	x
CNC(=O)C[C@@H]1CC[C@@H]2[C@@H](COc3ccc(NC(=O)c4cc(C)on4)cc3C(=O)N2C)O1	x	n	x	n	n	n
Cc1nc(N2CCOCC2)nc(Oc2ccccc2)c1[N+](=O)[O-]	n	n	n	-43	n	x
C[C@H]1CCCCO[C@@H](CN(C)C(=O)Nc2ccc(C(F)(F)F)cc2)[C@@H](C)CN([C@@H](C)CO)C(=O)c2cc(NS(=O)(=O)c3ccccc3)ccc2O1	x	n	n	n	63.6[16.7 µM]	n
Cc1ccc(-c2cc(C(=O)NCc3ccccn3)c3ccccc3n2)cc1	59	x	x	x	x	x
Cc1ccc(NC(=O)/C(=C/c2cccs2)NC(=O)c2ccco2)c(C)c1	n	n	n	-30.3	x	x
COCC(=O)N1CC2(CCN(Cc3ccccc3Cl)CC2)c2c([nH]c3cc(OC)ccc23)[C@H]1CO	x	x	85	n	x	x
COc1ccc(C)c2sc(N(CCN(C)C)C(=O)c3cccc(N4C(=O)CCC4=O)c3)nc12	n	n	n	n	n	x
Cc1cc(Oc2ccc(C#N)cc2)nc(NCc2ccccc2)n1	x	n	x	x	60.6	n
Cc1ccc(C)c(CSCc2nc3ccccc3[nH]2)c1	n	n	n	n	n	n
O=C(c1cccc(S(=O)(=O)NCc2ccccc2)c1)N1CCN(c2cccc(C(F)(F)F)c2)CC1	x	x	n	n	60.7	n
C[C@@H]1CN(C)C(=O)Cc2cc(N)ccc2O[C@H]1CN(C)C	x	n	x	n	x	x
CCN(CC(=O)NCc1cccs1)C(=O)c1cccc(S(=O)(=O)Nc2ccc(C)cc2)c1	x	n	n	n	x	n
CCOC(=O)c1ccc(N2CCCCC2)c(NS(=O)(=O)c2cccc(C(F)(F)F)c2)c1	n	n	n	n	64.2	n
C[C@@H]1CN(C)C(=O)c2cc(N(C)C)ccc2O[C@@H]1CN(C)S(C)(=O)=O	x	x	x	n	x	x
O=S1(=O)CCN(c2ccccc2CC(c2c[nH]c3ccccc23)c2c[nH]c3ccccc23)CC1	n	n	n	n	84.9	n
CCc1ccc(NC(=O)CSCc2nc(N)nc(Nc3ccccc3CC)n2)cc1	n	n	x	x	61.2	n
COC(=O)[C@@]1(Cc2ccccc2)[C@H]2C(=O)N(C)C(=O)[C@H]2[C@H]2CN=C(SCc3ccccc3)N21	n	n	n	-16.4	n	n
COc1cc(/C=N/N2C(=O)CSC2=S)ccc1O	n	x	x	x	n	n
CCC(C(=O)Nc1ccc(N2CCOCC2)c(S(=O)(=O)Nc2ccccc2OC)c1)c1ccccc1 (stereo unspecified)	n	n	n	n	n	120.8
SMILES	Vif inh	FN deposit inh	S100A4 MyoIIA	Ecoli rRNA inh	HIV Env fusion	miR122 inh
O=C1N[C@H](Cc2ccccc2)COCc2cn(nn2)CC[C@H]1Cc1ccccc1	x	n	n	n	n	x
O=S(=O)(Nc1nc2ccccc2nc1NCC1CCCO1)c1cccc(Cl)c1 (stereo unspecified)	x	n	n	-23.8	n	n
Cc1ccc(O)c(NC(=O)c2cccc(S(=O)(=O)N3CCCCC3)c2)c1	n	x	x	x	x	112.9
O=S(=O)(c1ccccc1)c1nc(-c2ccco2)oc1NCCN1CCOCC1	n	x	n	n	x	n
COc1ccc(S(=O)(=O)Nc2ccc3c(c2)C(=O)N([C@@H](C)CO)C[C@H](C)[C@@H](CN(C)Cc2ccc(Cl)c(Cl)c2)OCCCC[C@H](C)O3)cc1	x	x	x	n	59.4[16.7 µM]	n
COc1ccc(S(=O)(=O)N(C)C[C@H]2Oc3ccc(NC(=O)Nc4ccc(F)cc4)cc3C(=O)N([C@@H](C)CO)C[C@H]2C)cc1	x	x	n	n	x	n
O=C(COC(=O)c1ccc(Br)cc1)NCc1ccccc1	n	n	x	x	n	n
COCC#Cc1cnc2c(c1)C(=O)N([C@H](C)CO)C[C@H](C)[C@H](CN(C)Cc1ccccc1F)O2	x	n	n	n	n	n
CCOC(=O)c1c(NC(=O)CN2CCN(c3ccc(Cl)cc3)CC2)sc(C)c1C	x	x	x	x	x	n
CCOc1ccc(/C=C2/SC(=O)NC2=S)cc1	n	x	x	x	x	n
COc1ccc(CCN2C(=O)c3cccnc3C2=O)cc1OC	56	x	x	x	x	n
Cc1c(CCOC(=O)C23CC4CC(CC(C)(C4)C2)C3)sc[n+]1CC(=O)c1ccccc1	n	n	n	n	82.2	n
Cc1cccc(N/C=C(\[N+](=O)[O-])S(=O)(=O)c2ccccc2)c1	n	n	n	n	n	x
O=C(C[C@H]1C[C@@H]2c3cc(NC(=O)Nc4ccccc4F)ccc3O[C@@H]2[C@H](CO)O1)NC1CCCC1	x	n	n	n	n	n
COCCNC(=O)C[C@H]1CC[C@H]2[C@@H](COC[C@@H](O)CN2Cc2cccc(-c3ccncc3)c2)O1	x	n	n	n	n	n
CO[C@H]1CN(C)C(=O)c2cc(NC(=O)C3CC3)ccc2OC[C@H](C)N(C)C[C@H]1C	x	n	n	n	x	x
CO[C@@H]1CN(C)C(=O)c2cc(NC(=O)c3ccc4c(c3)OCO4)ccc2OC[C@@H](C)NC[C@@H]1C	x	n	n	n	n	x
COc1ccccc1C(=O)Nc1nc2ccccc2[nH]1	n	n	n	n	73	n
CCOC(=O)c1cc2sccc2n1CCCN1C(=O)c2ccccc2C1=O	n	x	n	-28	x	n
COc1ccc(OCC(=O)Nc2cc(-c3nn(C)c(=O)c4ccccc34)ccc2OC)cc1	n	n	x	x	85.8	n
COc1ccc(OCC(=O)Nc2ccccc2N2CCCCC2)cc1	n	x	n	n	74	n
Nc1cc2sc(-c3ccc(C(=O)O)cc3)nc2cc1Cl	n	n	n	-33.1	n	n
